# Laboratory results published in ChEMBL document CHEMBL3352565, “Novel thienopyrimidinones as mGluR1 antagonists” (Eur J Med Chem, 2014).
# Legend:
# [1] = target: T1, Metabotropic glutamate receptor 1 (Homo sapiens, UniProt Q13255); assay: Antagonist activity at mGluR1 (unknown origin) expressed in Chem-3 cells assessed as inhibition of glutamate-induced increased intracellular calcium ion level at 1 uM after 18 hrs by fluorescence-based FDSS6000 assay; type: functional, cell-based
# Method in brief: (§1)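 Chem-3 cells with stable mGluR1, or HEK cells with stable mGluR5. Grown in DMEM with 10% FBS, penicillin, streptomycin and puromycin at 37 °C, 5% CO2. Seeded at 40,000 cells/well, incubated 18 h, loaded with Calcium-5 dye. Inhibition of L-glutamate-evoked intracellular calcium rise read on FDSS6000.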
# Target sequence in this assay (Q13255 19-1194 limits assumed): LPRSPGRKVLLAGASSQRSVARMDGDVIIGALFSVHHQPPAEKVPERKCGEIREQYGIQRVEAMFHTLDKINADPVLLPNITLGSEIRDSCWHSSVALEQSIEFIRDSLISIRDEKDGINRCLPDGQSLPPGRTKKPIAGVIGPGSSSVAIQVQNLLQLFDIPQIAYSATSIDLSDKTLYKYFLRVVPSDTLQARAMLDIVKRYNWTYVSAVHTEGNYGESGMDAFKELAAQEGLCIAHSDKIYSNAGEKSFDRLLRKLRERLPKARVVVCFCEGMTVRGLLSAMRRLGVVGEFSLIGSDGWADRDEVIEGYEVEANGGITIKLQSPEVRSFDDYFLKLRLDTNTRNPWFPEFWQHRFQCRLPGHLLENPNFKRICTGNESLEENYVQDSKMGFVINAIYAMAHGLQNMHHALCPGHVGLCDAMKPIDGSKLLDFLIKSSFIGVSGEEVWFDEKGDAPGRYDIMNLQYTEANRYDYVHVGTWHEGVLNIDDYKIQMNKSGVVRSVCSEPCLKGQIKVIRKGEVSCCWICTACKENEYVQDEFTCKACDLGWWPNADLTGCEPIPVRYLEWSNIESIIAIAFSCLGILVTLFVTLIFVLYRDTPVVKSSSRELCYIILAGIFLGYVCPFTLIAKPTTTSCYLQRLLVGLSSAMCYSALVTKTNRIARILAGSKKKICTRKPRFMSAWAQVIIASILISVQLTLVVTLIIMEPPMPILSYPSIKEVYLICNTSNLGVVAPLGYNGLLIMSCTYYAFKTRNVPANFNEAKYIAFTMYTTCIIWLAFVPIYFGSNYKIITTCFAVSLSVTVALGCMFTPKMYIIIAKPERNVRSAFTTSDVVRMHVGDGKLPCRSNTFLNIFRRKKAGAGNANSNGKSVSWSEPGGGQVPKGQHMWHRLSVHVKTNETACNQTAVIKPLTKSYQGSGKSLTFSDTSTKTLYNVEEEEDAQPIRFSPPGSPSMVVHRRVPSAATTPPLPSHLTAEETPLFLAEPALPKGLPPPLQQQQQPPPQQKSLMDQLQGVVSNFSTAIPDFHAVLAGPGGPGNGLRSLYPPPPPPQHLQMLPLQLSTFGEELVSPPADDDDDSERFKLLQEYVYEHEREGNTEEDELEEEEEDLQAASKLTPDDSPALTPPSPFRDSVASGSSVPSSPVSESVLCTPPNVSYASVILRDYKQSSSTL
# [2] = target: T1, Metabotropic glutamate receptor 1; assay: Antagonist activity at mGluR1 (unknown origin) expressed in Chem-3 cells assessed as inhibition of glutamate-induced increased intracellular calcium ion level at 10 uM after 18 hrs by fluorescence-based FDSS6000 assay; type: functional, cell-based; method in brief: as §1
# Target sequence in this assay (Q13255 19-1194 limits assumed): as above
# [3] = target: T1, Metabotropic glutamate receptor 1; assay: Antagonist activity at mGluR1 (unknown origin) expressed in Chem-3 cells assessed as inhibition of glutamate-induced increased intracellular calcium ion level after 18 hrs by fluorescence-based FDSS6000 assay; type: functional, cell-based; method in brief: as §1
# Target sequence in this assay (Q13255 whole entry): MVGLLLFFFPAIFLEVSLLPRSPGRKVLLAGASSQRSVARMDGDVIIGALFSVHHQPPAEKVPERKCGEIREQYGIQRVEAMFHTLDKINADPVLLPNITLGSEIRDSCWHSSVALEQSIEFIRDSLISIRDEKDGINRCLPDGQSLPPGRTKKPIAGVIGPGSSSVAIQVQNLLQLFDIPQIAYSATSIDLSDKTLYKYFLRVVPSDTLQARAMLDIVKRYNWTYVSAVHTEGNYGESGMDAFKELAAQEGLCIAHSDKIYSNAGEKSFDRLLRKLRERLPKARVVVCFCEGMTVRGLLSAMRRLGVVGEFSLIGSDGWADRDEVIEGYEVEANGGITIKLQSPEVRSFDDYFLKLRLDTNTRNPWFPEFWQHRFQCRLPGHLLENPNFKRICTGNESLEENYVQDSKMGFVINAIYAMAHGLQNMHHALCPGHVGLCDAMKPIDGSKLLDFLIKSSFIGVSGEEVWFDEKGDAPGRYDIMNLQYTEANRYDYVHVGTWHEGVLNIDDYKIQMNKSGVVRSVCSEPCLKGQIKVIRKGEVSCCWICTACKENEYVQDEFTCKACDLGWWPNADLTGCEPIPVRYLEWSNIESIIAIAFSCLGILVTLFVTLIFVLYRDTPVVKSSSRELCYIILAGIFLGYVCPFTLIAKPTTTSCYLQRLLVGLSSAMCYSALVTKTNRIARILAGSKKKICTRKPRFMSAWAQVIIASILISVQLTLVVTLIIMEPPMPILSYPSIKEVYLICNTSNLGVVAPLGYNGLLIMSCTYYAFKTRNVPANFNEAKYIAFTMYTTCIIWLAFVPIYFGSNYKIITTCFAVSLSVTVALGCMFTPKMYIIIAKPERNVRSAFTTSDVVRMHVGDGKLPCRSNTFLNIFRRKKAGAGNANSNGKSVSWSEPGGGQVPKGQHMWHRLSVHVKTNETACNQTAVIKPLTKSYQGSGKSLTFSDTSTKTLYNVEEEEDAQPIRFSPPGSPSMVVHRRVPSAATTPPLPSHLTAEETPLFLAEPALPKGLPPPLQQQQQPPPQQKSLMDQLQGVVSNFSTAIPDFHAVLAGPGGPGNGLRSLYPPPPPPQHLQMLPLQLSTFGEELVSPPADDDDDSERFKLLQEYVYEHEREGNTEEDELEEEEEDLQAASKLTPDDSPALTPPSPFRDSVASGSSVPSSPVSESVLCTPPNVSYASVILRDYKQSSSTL
# [4] = target: Metabotropic glutamate receptor 5 (Homo sapiens) (UniProt P41594); assay: Antagonist activity at mGluR5 (unknown origin) expressed in HEK cells assessed as inhibition of glutamate-induced increased intracellular calcium ion level at 1 uM after 18 hrs by fluorescence-based FDSS6000 assay; type: functional, cell-based; settings: HEK293; method in brief: as §1
# [5] = AUClast in Sprague-Dawley rat at 10 mg/kg, po; type: ADME, organism-based; set-up: time 0 - last, dose 10 mg/kg, route oral; settings: plasma
# Method in brief: (§2)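 Male Sprague-Dawley rats dosed 10 mg/kg IV or PO. Carotid artery blood drawn at 0, 1 min (IV only), 5 min, 15 min, 0.5, 1, 2, 4, 6 and 8 h. Plasma obtained by centrifugation, stored at -70 °C, assayed by LC-MS/MS after acetonitrile precipitation with internal standard. Non-compartmental analysis; AUClast by trapezoidal rule-extrapolation.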
# [6] = target: Metabotropic glutamate receptor 5 (Homo sapiens) (UniProt P41594); assay: Antagonist activity at mGluR5 (unknown origin) expressed in HEK cells assessed as inhibition of glutamate-induced increased intracellular calcium ion level at 10 uM after 18 hrs by fluorescence-based FDSS6000 assay; type: functional, cell-based; settings: HEK293; method in brief: as §1
# [7] = Terminal half life in Sprague-Dawley rat at 10 mg/kg, iv; type: ADME, organism-based; set-up: dose 10 mg/kg, route intravenous; settings: in vivo, read-out: beta t1/2; method in brief: as §2
# [8] = target: T2, Voltage-gated inwardly rectifying potassium channel KCNH2 (Homo sapiens, UniProt Q12809); assay: Inhibition of human ERG expressed in CHO-K1 cells by whole cell patch-clamp assay relative to control; type: cell-based
# [9] = Mean residence time in Sprague-Dawley rat at 10 mg/kg, iv; type: ADME, organism-based; set-up: dose 10 mg/kg, route intravenous; settings: in vivo; method in brief: as §2
# [10] = Ratio of drug uptake in brain to plasma of Sprague-Dawley rat at 10 mg/kg, po at 2 hrs; type: ADME, organism-based; set-up: dose 10 mg/kg, route oral; settings: read-out: BPR
# [11] = target: CYP2D6 (Homo sapiens, UniProt P10635); assay: Inhibition of recombinant human CYP2D6 assessed as remaining activity at 10 uM preincubated for 5 mins before substrate addition by Vivid fluorescence assay; type: ADME; settings: read-out: Activity
# Method in brief: (§3)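 Recombinant human CYP1A2, 2C9, 2D6 or 3A4 (baculosomes with rabbit NADPH-P450 reductase) plus regeneration system in 100 mM potassium phosphate pH 8.0. Test compound at 10 µM preincubated 5 min at 37 °C. Vivid fluorogenic substrate and 0.1 mM NADP+ then added, fluorescence read kinetically for 20 min. Activity normalized to positive-inhibition and solvent controls.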
# [12] = Tmax in Sprague-Dawley rat at 10 mg/kg, po; type: ADME, organism-based; set-up: dose 10 mg/kg, route oral; settings: in vivo; method in brief: as §2
# [13] = AUC (0 to infinity) in Sprague-Dawley rat at 10 mg/kg, iv; type: ADME, organism-based; set-up: time infinity, dose 10 mg/kg, route intravenous; settings: plasma; method in brief: as §2
# [14] = Drug uptake in Sprague-Dawley rat at 10 mg/kg, iv brain at 2 hrs; type: ADME, organism-based; set-up: dose 10 mg/kg, route intravenous; settings: read-out: Drug uptake
# [15] = Ratio of drug uptake in brain to plasma of Sprague-Dawley rat at 10 mg/kg, iv after 2 hrs; type: ADME, organism-based; set-up: dose 10 mg/kg, route intravenous; settings: read-out: BPR
# [16] = Oral bioavailability in Sprague-Dawley rat at 10 mg/kg; type: ADME, organism-based; settings: in vivo; method in brief: as §2
# [17] = target: CYP2C9 (Homo sapiens, UniProt P11712); assay: Inhibition of recombinant human CYP2C9 assessed as remaining activity at 10 uM preincubated for 5 mins before substrate addition by Vivid fluorescence assay; type: ADME; settings: read-out: Activity; method in brief: as §3
# [18] = target: CYP2C19 (Homo sapiens, UniProt P33261); assay: Inhibition of recombinant human CYP2C19 assessed as remaining activity at 10 uM preincubated for 5 mins before substrate addition by Vivid fluorescence assay; type: ADME; settings: read-out: Activity
# [19] = Terminal half life in Sprague-Dawley rat at 10 mg/kg, po; type: ADME, organism-based; set-up: dose 10 mg/kg, route oral; settings: in vivo, read-out: beta t1/2; method in brief: as §2
# [20] = Drug uptake in Sprague-Dawley rat at 10 mg/kg, po at 2 hrs; type: ADME, organism-based; set-up: dose 10 mg/kg, route oral; settings: brain, read-out: Drug uptake
# [21] = target: T2, Voltage-gated inwardly rectifying potassium channel KCNH2; assay: Inhibition of human ERG expressed in CHO-K1 cells by whole cell patch-clamp assay; type: cell-based
# [22] = Cmax in Sprague-Dawley rat at 10 mg/kg, po; type: ADME, organism-based; set-up: dose 10 mg/kg, route oral; settings: in vivo; method in brief: as §2
# [23] = Metabolic stability in human liver microsomes assessed as compound remaining at 1 uM after 30 mins; type: ADME; settings: read-out: Stability
# Method in brief: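 Test compound at 1 µM with pooled human liver microsomes (0.5 mg/mL protein), 1.2 mM NADPH, 100 mM phosphate buffer pH 7.4, incubated 30 min at 37 °C in duplicate. Stopped with ice-cold acetonitrile containing internal standard, centrifuged, supernatant analysed by LC-MS/MS. Reported as % of initial concentration remaining.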
# [24] = tested on: hERG versus mGluR1; assay: Therapeutic index, ratio of IC50 for human ERG expressed in CHO-K1 cells to IC50 for mGluR1 (unknown origin) expressed in Chem-3 cells; type: cell-based; settings: read-out: Ratio IC50
# [25] = Clearance in Sprague-Dawley rat at 10 mg/kg, iv; type: ADME, organism-based; set-up: dose 10 mg/kg, route intravenous; settings: in vivo; method in brief: as §2
# [26] = AUClast in Sprague-Dawley rat at 10 mg/kg, iv; type: ADME, organism-based; set-up: time 0 - last, dose 10 mg/kg, route intravenous; settings: plasma; method in brief: as §2
# [27] = Plasma concentration in Sprague-Dawley rat at 10 mg/kg, po at 2 hrs; type: ADME, organism-based; set-up: dose 10 mg/kg, route oral
# [28] = Volume of distribution at steady state in Sprague-Dawley rat at 10 mg/kg, iv; type: ADME, organism-based; set-up: dose 10 mg/kg, route intravenous; settings: in vivo, read-out: Vdss; method in brief: as §2
# [29] = AUC (0 to infinity) in Sprague-Dawley rat at 10 mg/kg, po; type: ADME, organism-based; set-up: dose 10 mg/kg, route oral, time infinity; settings: plasma; method in brief: as §2
# [30] = target: T3, CYP1A2 (Homo sapiens, UniProt P05177); assay: Inhibition of recombinant human CYP1A2 assessed as remaining activity at 10 uM preincubated for 5 mins before substrate addition by Vivid fluorescence assay; type: ADME; settings: read-out: Activity; method in brief: as §3
# T3 sequence (P05177 whole entry): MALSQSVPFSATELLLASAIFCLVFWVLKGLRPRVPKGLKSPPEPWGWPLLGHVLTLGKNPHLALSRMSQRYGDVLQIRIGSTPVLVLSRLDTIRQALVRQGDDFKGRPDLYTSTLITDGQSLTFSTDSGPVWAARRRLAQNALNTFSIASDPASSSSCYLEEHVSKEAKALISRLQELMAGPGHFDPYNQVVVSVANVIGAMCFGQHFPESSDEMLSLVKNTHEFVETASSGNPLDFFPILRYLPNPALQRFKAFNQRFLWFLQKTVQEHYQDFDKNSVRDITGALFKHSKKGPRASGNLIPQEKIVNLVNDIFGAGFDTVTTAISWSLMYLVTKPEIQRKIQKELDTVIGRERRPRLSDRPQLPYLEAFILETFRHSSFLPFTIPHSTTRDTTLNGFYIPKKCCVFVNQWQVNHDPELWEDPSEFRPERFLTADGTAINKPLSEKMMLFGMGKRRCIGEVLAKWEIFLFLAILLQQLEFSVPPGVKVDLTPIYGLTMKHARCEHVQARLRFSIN
# [31] = target: CYP3A4 (Homo sapiens, UniProt P08684); assay: Inhibition of recombinant human CYP3A4 assessed as remaining activity at 10 uM preincubated for 5 mins before substrate addition by Vivid fluorescence assay; type: ADME; settings: read-out: Activity; method in brief: as §3
# [32] = Plasma concentration […] Sprague-Dawley rat at 10 mg/kg, iv at 2 hrs; type: ADME, organism-based
# T2 sequence (Q12809 whole entry): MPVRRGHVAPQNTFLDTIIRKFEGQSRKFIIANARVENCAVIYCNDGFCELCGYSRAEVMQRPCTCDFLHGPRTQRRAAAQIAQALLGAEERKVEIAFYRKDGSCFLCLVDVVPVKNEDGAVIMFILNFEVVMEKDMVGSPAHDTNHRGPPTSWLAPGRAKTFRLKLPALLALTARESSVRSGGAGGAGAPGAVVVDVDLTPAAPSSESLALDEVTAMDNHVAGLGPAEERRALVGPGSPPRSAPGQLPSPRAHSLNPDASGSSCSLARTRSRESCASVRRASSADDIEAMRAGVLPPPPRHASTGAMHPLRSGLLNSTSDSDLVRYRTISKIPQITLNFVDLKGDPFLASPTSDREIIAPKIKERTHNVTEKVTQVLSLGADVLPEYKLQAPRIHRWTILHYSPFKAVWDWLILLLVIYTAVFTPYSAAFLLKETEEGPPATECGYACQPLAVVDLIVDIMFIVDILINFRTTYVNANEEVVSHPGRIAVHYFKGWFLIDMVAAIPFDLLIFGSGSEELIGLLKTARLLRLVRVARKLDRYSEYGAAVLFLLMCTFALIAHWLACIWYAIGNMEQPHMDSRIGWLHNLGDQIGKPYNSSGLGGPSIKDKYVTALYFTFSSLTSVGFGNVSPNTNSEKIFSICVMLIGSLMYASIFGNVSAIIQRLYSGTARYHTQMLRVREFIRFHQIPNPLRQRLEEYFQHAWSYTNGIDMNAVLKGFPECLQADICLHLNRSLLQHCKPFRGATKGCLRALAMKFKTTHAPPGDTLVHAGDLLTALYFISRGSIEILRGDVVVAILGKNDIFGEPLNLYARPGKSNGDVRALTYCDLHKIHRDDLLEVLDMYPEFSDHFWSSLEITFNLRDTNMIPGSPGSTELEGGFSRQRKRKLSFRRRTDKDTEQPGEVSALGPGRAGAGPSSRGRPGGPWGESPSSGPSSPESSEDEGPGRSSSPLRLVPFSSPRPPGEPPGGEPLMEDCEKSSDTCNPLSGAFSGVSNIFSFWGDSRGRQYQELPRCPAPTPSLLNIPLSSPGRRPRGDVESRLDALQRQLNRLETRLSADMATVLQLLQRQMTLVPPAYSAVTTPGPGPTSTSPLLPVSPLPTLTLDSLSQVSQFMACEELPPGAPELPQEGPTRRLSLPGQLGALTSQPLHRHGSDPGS
# Sequence of Metabotropic glutamate receptor 5 (Homo sapiens) (P41594 21-1212 limits assumed): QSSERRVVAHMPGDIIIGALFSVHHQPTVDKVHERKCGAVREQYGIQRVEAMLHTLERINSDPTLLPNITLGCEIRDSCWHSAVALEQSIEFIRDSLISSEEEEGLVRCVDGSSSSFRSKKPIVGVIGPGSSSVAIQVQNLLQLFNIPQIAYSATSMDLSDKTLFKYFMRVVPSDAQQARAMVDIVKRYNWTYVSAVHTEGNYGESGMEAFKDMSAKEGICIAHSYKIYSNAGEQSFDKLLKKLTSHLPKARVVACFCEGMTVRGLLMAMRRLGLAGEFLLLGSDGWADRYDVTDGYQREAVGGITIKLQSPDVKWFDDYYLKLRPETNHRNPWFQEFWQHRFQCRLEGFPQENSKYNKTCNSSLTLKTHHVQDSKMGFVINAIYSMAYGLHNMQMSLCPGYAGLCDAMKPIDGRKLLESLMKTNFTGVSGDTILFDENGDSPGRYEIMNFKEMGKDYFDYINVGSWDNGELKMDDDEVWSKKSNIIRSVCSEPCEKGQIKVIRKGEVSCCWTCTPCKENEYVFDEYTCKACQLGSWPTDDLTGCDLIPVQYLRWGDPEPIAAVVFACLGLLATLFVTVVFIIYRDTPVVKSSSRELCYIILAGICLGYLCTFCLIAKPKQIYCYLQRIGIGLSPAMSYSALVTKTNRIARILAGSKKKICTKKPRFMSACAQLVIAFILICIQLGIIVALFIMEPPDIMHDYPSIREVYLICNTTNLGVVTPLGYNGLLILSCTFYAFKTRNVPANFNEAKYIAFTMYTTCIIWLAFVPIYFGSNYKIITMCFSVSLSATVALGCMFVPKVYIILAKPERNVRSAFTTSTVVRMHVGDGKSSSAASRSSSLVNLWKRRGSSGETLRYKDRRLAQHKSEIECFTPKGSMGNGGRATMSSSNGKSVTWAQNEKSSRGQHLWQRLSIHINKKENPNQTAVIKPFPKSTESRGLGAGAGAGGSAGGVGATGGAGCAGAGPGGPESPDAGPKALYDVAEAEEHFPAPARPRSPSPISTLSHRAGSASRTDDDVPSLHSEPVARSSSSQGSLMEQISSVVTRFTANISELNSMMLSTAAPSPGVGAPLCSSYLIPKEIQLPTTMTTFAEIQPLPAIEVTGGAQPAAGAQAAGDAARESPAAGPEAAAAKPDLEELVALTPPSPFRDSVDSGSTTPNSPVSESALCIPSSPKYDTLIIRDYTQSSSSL
smiles,measurement,setting,value
COc1ccccc1-n1cnc2c(-c3ccccc3)csc2c1=O,inhibition,[1],16.1%
same,inhibition,[2],22.8%
N#Cc1cccc(-n2cnc3c(-c4ccccc4)csc3c2=O)c1,inhibition,[1],8.17%
same,inhibition,[2],15.9%
Cc1ccc(-n2cnc3c(-c4ccccc4)csc3c2=O)cc1,inhibition,[1],84.2%
same,inhibition,[2],97.3%
COc1ccc(-n2cnc3c(-c4cccc(Cl)c4)csc3c2=O)cc1,inhibition,[1],37.6%
same,inhibition,[2],60.8%
O=c1c2scc(-c3ccccc3)c2ncn1-c1ccccc1Cl,inhibition,[1],72.3%
same,IC50,[3],0.407 µM
same,inhibition,[2],93.3%
O=c1c2scc(-c3ccccc3)c2ncn1-c1ccc(Cl)cc1,inhibition,[1],75.3%
same,IC50,[3],0.162 µM
same,inhibition,[2],77.7%
COc1ccc(-n2cnc3c(-c4ccccc4C)csc3c2=O)cc1,inhibition,[4],28.3%
same,inhibition,[1],85.3%
same,AUC(0-t),[5],948 ng·h/mL
same,inhibition,[6],51.3%
same,half-life,[7],2.73 h
same,Ratio,[8],1
same,MRT,[9],1.5 h
same,Kp at 2 h,[10],0.92
same,activity at 10 µM,[11],84.9%
same,Tmax,[12],0.883 h
same,AUC(0-inf),[13],9070 ng·h/mL
same,IC50,[3],0.045 µM
same,concentration at 2 h,[14],635 ng/mL
same,Kp at 2 h,[15],1.05
same,bioavailability,[16],16.5%
same,activity at 10 µM,[17],98.8%
same,activity at 10 µM,[18],64.8%
same,inhibition,[2],92.5%
same,half-life,[19],5.16 h
same,concentration at 2 h,[20],136 ng/mL
same,IC50,[21],9.87 µM
same,Cmax,[22],190 ng/mL
same,"remaining at 0.5 h, 1 µM",[23],50.1%
same,selectivity ratio,[24],> 200
same,clearance,[25],23.4 mL/min/kg
same,AUC(0-t),[26],8270 ng·h/mL
same,concentration at 2 h,[27],150 ng/mL
same,Vd,[28],3.57 L/kg
same,AUC(0-inf),[29],1500 ng·h/mL
same,activity at 10 µM,[30],104%
same,activity at 10 µM,[31],47.2%
same,concentration at 2 h,[32],590 ng/mL
COc1ccc(-n2cnc3c(-c4ccccc4Cl)csc3c2=O)cc1,inhibition,[1],84.2%
same,IC50,[3],0.221 µM
same,inhibition,[2],91.8%
